Laboratory results: ChEMBL document CHEMBL4177556, “Novel 5-HT7R antagonists, arylsulfonamide derivatives of (aryloxy)propyl piperidines: Add-on effect to the antidepressant activity of SSRI and DRI, and pro-cognitive profile” (Bioorg Med Chem, 2017)
Activity calls are given as the source filed them.

Experiments:
[1] = test system: Mus musculus; assay: Antidepressant-like activity in C57BL/6J mouse at 2.5 mg/kg measured during 6 mins session by tail suspension test; format: functional, organism-based
Procedure, shortened: (§1)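 Male C57BL/6J mice (22–26 g), 7–9 per group. Compound in distilled water, i.p. at 10 ml/kg, 60 min before test. Mice suspended by tail from a strain-gauge hook for 6 min. Struggling episodes, average event force and immobility (force below 0.20 N threshold) recorded automatically. One-way ANOVA with Bonferroni; mean ± SEM.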

[2] = test system: Mus musculus; assay: Antidepressant-like activity in Swiss albino mouse assessed as decrease in immobility time at 10 mg/kg measured during last 4 mins of 6 mins test by forced swim test relative to control; format: functional; parameters: scale not given: the % may be the effect or the level left
Procedure, shortened: (§2)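 Porsolt swim test in male Swiss albino mice (22–26 g), 7–10 per dose, each used once, run 09:00–14:00 by a blinded observer. Drugs in distilled water, i.p. at 10 ml/kg: escitalopram 30 min before test, others 60 min. Immobility scored during the last 4 min of a 6 min swim at 23–25 °C. One-way ANOVA with Bonferroni vs vehicle.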

[3] = test system: Rattus norvegicus; assay: Cognitive enhancement effect in Sprague-Dawley rat memory impairment model assessed as reversal of natural forgetting impairment at 1 mg/kg, ip administered 30 mins prior to test measured after 24 hrs by novel object recognition test; format: functional, organism-based
Procedure, shortened: (§3)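 Male Sprague–Dawley rats (about 250 g), handled and acclimatized. Habituated to an open field arena (25 lx) for 5 min, 24 h before testing. Two 3-min trials (T1, T2) separated by a 24 h inter-trial interval. Drug given i.p. 30 min before T1. Object exploration video-tracked; discrimination index = (EB−EA)/(EA+EB).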

[4] = organism: Homo sapiens; assay: Selectivity ratio of Ki for human 5-HT1A receptor to Ki for human 5-HT7b receptor
[5] = target: T1, 5-hydroxytryptamine receptor 1A (Homo sapiens, UniProt P08908); assay: Displacement of [3H]-8-OH-DPAT from human 5-HT1A receptor expressed in HEK293 or CHO-K1 cells after 1 hr by microbeta counting analysis; format: cell-based
T1 sequence (P08908 whole entry): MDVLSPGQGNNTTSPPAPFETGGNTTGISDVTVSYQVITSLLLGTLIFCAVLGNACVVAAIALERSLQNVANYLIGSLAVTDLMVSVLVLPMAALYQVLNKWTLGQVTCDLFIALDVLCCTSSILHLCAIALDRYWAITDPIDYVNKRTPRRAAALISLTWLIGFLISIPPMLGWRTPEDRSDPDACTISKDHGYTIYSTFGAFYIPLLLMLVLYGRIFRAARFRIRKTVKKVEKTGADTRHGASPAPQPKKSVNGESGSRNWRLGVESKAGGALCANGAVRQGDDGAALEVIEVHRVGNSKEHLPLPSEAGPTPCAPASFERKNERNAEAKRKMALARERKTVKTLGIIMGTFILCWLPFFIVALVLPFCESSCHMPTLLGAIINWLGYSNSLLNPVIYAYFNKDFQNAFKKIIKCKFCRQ
Procedure, shortened: (§4)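 Membranes from stably transfected HEK293 or CHO-K1 cells, homogenized, centrifuged twice at 35,000g, with 15 min at 37 °C in between. Receptor-specific Tris-HCl buffers with MgCl2, plus EDTA, pargyline or ascorbate as applicable. Incubated 1 h at 37 °C (5-HT1A at room temperature), filtered, and bound radioactivity counted.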

[6] = target: T2, 5-hydroxytryptamine receptor 7 (Homo sapiens, UniProt P34969); assay: Displacement of [3H]-5-CT from human 5-HT7b receptor expressed in HEK293 cells after 1 hr by microbeta counting analysis; format: cell-based; procedure, shortened: as §4
T2 sequence (P34969 whole entry): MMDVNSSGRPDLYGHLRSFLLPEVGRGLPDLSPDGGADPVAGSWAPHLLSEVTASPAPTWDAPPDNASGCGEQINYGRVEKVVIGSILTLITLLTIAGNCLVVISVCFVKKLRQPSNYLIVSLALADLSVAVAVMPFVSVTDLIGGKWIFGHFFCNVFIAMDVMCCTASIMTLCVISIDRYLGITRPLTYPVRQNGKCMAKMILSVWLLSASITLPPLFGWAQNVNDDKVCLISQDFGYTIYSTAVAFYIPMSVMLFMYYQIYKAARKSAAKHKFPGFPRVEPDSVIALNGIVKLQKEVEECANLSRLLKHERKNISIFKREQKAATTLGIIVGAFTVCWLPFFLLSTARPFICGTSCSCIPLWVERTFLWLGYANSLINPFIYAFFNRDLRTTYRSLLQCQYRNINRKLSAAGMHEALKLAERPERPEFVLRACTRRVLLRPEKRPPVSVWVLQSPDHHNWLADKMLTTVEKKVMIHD

[7] = target: T2, 5-hydroxytryptamine receptor 7; assay: Antagonist activity at human 5-HT7b receptor expressed in HEK293 cells assessed as inhibition of 5-CT induced cAMP accumulation after 30 mins by LANCE based TR-FRET assay; format: functional, cell-based
Procedure, shortened: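 Stable 5-HT7 HEK293 cells in DMEM with 10% dialysed FBS and G418, harvested at 90% confluence, washed in warm PBS, and resuspended in HBSS/5 mM HEPES/0.5 mM IBMX/0.1% BSA. Compound incubated with cells for 30 min at room temperature against 5-CT (10 nM). Cells lysed with Eu-cAMP/ULight-anti-cAMP for 1 h at room temperature, then LANCE cAMP read-out. Triplicate at 8 concentrations.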

[8] = test system: Mus musculus; assay: Antidepressant-like activity in C57BL/6J mouse assessed as decrease in immobility time at 2.5 mg/kg measured during 6 mins session by tail suspension test; format: functional, organism-based; procedure, shortened: as §1
[9] = target: Sodium-dependent serotonin transporter (Homo sapiens) (UniProt P31645); assay: Displacement of [3H]imipramine from recombinant human SERT at 1 uM after 60 mins by scintillation counting analysis relative to control
Sodium-dependent serotonin transporter (Homo sapiens), sequence (P31645 whole entry, looked up): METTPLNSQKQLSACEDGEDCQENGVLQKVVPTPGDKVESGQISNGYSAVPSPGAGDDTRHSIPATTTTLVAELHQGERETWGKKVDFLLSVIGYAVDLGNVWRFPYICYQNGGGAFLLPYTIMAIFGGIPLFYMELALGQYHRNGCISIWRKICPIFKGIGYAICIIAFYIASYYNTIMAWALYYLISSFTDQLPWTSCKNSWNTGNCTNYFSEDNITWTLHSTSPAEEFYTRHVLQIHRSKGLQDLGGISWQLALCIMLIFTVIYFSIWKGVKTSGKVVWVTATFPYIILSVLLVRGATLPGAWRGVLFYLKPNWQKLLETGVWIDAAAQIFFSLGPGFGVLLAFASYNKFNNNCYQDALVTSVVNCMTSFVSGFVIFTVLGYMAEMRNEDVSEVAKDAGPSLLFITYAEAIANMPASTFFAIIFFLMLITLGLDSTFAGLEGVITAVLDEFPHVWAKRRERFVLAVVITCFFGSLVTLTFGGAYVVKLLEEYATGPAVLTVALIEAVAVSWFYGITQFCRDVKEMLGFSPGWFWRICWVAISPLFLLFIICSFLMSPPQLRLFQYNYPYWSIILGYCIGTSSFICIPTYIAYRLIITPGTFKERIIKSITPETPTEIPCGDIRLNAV
Procedure, shortened: (§5)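 Transporter and α1-adrenergic binding run externally by Eurofins Cerep using their standard protocols. Reported as % inhibition of control specific binding.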

[10] = target: 5-hydroxytryptamine receptor 6 (Homo sapiens, UniProt P50406); assay: Displacement of [3H]-LSD from human 5-HT6 receptor expressed in HEK293 or CHO-K1 cells after 1 hr by microbeta counting analysis; format: cell-based; procedure, shortened: as §4
5-hydroxytryptamine receptor 6, sequence (P50406 whole entry): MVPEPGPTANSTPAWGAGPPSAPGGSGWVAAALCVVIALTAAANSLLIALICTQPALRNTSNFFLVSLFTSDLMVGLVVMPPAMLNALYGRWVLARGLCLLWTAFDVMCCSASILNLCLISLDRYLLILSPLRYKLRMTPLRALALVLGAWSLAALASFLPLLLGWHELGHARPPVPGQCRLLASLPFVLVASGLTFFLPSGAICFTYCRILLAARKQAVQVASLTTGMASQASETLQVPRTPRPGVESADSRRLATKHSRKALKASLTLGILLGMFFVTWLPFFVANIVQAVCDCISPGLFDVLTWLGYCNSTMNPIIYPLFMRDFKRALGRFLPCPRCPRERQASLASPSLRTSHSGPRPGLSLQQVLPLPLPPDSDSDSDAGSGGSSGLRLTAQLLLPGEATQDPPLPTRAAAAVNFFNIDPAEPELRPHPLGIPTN

[11] = test system: Mus musculus; assay: Antidepressant-like activity in C57BL/6J mouse assessed as increase in force of fights at 2.5 mg/kg measured during 6 mins session by tail suspension test; format: functional, organism-based; procedure, shortened: as §1
[12] = test system: Mus musculus; assay: Antidepressant-like activity in Swiss albino mouse assessed as decrease in immobility time at 0.312 mg/kg cotreated with 0.625 mg/kg of escitalopram measured during last 4 mins of 6 mins test by forced swim test relative to control; format: functional; parameters: scale not given: the % may be the effect or the level left
Procedure, shortened: (§6)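 Male Swiss albino mice, 7–10 per group. Test compound (i.p., 60 min pre-test) co-given with reboxetine or bupropion (60 min) or escitalopram (30 min), all in distilled water at 10 ml/kg. Placed in a water cylinder (10 cm water, 23–25 °C) for 6 min; immobility scored over the last 4 min by a blinded observer. Two-way ANOVA with Bonferroni.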

[13] = target: D(2) dopamine receptor (Homo sapiens, UniProt P14416); assay: Displacement of [3H]-Raclopride from human dopamine D2L receptor expressed in HEK293 or CHO-K1 cells after 1 hr by microbeta counting analysis; format: cell-based; procedure, shortened: as §4
D(2) dopamine receptor, sequence (P14416 whole entry): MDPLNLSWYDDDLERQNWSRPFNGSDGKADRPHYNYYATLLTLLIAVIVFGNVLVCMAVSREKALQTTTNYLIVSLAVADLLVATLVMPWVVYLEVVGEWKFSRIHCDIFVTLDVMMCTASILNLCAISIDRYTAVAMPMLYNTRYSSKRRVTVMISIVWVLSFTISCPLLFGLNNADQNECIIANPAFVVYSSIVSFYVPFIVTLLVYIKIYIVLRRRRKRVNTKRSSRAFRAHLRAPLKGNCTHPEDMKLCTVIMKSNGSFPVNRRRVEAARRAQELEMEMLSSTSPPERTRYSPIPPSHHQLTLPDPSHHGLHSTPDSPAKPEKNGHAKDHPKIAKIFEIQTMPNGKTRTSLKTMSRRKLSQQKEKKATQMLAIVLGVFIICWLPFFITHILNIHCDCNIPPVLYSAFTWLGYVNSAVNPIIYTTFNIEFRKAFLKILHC

[14] = target: 5-hydroxytryptamine receptor 2A (Homo sapiens, UniProt P28223); assay: Displacement of [3H]-Ketanserin from human 5-HT2A receptor expressed in HEK293 or CHO-K1 cells after 1 hr by microbeta counting analysis; format: cell-based; procedure, shortened: as §4
5-hydroxytryptamine receptor 2A, sequence (P28223 whole entry): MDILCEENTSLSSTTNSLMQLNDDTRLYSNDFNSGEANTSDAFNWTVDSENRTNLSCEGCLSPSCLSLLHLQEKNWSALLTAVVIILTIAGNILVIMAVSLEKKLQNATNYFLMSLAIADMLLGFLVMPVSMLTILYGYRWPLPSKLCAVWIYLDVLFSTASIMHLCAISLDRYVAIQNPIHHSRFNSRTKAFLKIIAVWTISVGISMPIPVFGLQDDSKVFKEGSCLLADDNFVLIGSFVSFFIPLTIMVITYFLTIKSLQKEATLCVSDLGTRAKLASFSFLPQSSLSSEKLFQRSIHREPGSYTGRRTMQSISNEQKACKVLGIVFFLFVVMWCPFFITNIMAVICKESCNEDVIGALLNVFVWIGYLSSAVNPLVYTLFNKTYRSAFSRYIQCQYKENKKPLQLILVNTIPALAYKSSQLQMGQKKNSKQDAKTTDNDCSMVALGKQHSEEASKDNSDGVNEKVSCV

[15] = target: Sodium-dependent noradrenaline transporter (Homo sapiens) (UniProt P23975); assay: Displacement of [3H]nisoxetine from recombinant human NET at 1 uM after 120 mins by scintillation counting analysis relative to control; procedure, shortened: as §5
Sodium-dependent noradrenaline transporter (Homo sapiens), sequence (P23975 whole entry): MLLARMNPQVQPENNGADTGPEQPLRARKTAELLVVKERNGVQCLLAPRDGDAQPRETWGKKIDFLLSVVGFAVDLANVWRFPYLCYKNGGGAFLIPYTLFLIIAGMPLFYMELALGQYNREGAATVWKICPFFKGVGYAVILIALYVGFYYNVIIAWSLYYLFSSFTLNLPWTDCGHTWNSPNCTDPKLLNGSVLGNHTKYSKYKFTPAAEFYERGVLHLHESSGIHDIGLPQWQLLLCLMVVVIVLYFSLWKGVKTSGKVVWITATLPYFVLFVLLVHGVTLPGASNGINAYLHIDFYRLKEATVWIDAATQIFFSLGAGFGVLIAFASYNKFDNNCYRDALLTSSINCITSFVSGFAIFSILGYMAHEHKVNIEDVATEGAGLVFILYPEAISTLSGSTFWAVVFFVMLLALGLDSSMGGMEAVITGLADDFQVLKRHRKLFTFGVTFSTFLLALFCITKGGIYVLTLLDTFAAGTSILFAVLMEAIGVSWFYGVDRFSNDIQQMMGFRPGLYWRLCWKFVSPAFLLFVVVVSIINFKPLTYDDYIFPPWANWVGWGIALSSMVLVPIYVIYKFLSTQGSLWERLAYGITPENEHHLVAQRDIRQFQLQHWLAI

[16] = target: Sodium-dependent dopamine transporter (Homo sapiens) (UniProt Q01959); assay: Displacement of [3H]BTCP from recombinant human DAT at 1 uM after 120 mins by scintillation counting analysis relative to control; procedure, shortened: as §5
Sodium-dependent dopamine transporter (Homo sapiens), sequence (Q01959 whole entry): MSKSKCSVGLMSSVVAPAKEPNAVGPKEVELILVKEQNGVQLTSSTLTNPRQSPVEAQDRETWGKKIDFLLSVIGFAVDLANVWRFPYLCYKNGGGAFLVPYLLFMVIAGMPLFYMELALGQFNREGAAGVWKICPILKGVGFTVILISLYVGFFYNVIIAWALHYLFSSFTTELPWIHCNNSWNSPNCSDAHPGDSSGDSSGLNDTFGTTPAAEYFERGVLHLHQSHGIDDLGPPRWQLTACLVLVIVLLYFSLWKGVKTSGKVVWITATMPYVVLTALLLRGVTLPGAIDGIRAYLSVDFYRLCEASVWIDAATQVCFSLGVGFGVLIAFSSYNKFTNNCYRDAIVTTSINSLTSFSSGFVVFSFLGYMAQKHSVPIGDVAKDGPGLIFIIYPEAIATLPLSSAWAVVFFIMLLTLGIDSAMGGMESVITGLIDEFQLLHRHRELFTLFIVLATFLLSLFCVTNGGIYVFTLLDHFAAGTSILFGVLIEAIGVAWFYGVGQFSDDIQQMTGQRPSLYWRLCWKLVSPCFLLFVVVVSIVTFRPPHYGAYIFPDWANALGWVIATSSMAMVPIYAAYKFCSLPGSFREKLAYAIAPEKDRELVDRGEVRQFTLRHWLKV

[17] = test system: Rattus norvegicus; assay: Cognitive enhancement effect in Sprague-Dawley rat memory impairment model assessed as reversal of natural forgetting impairment administered ip 30 mins prior to test measured after 24 hrs by novel object recognition test; format: functional, organism-based; procedure, shortened: as §3
[18] = test system: Mus musculus; assay: Antidepressant-like activity in Swiss albino mouse assessed as decrease in immobility time at 0.312 mg/kg cotreated with 1.25 mg/kg of bupropion measured during last 4 mins of 6 mins test by forced swim test; format: functional, organism-based; procedure, shortened: as §6
[19] = test system: Mus musculus; assay: Toxicity in mouse assessed as effect on spontaneous locomotory activity at 0.312 to 2.5 mg/kg, ip administered 60 mins prior to testing measured for 6 mins; format: organism-based; conditions: in vivo, 0.1 h
Procedure, shortened: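 Swiss albino or C57BL/6J mice habituated 30 min in activity cages. Ambulation counted from 2–6 min (matching the swim test) or over 6 min (matching the tail suspension test) with an infrared multi-channel activity monitor. Dosing i.p. as for the behavioral tests.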

[20] = test system: Mus musculus; assay: Antidepressant-like activity in Swiss albino mouse assessed as decrease in immobility time at 0.625 to 2.5 mg/kg measured during last 4 mins of 6 mins test by forced swim test relative to control; format: functional; parameters: scale not given: the % may be the effect or the level left; procedure, shortened: as §2
[21] = test system: Mus musculus; assay: Antidepressant-like activity in C57BL/6J mouse assessed as increase in number of fight episodes at 1.25 mg/kg measured during 6 mins session by tail suspension test; format: functional, organism-based; procedure, shortened: as §1

| Ratio Ki [4] | Ki [5] | Ki [6] | SMILES | other results |
| --- | --- | --- | --- | --- |
| 22 | 696 nM | 32 nM | CC(COc1ccccc1-c1ccccc1)N1CCC(NS(=O)(=O)c2cccc(Cl)c2)CC1 (stereo unspecified) | – |
| 9 | 297 nM | 34 nM | CC(COc1ccccc1-c1ccccc1)N1CCC(NS(=O)(=O)c2ccc(F)cc2)CC1 (stereo unspecified) | – |

The remaining lines, values behind:

| SMILES | Ratio Ki [4] | Ki [5] | Ki [6] | other results |
| --- | --- | --- | --- | --- |
| CC1CCN(CC[C@H]2CCCN2S(=O)(=O)c2cccc(O)c2)CC1 | – | – | – | Activity [1]: Active; Activity [2]: 31%; Activity [3]: Active |
| CC(C)c1ccccc1OCC(C)N1CCC(NS(=O)(=O)c2cccc(F)c2)CC1 (stereo unspecified) | 6 | 962 nM | 170 nM | – |
| CC(C)c1ccccc1OCCCN1CCC(NS(=O)(=O)c2ccc(F)cc2)CC1 | 65 | 2080 nM | 32 nM | Kb [7]: 1 nM; Activity [8]: Active; Activity [9]: 79%; Ki [10]: 268 nM; Activity [11]: Active; Activity [12]: 32.6%; Ki [13]: 328 nM; Ki [14]: 1350 nM; Activity [15]: < 10%; Activity [16]: < 10%; Activity [17]: Dose-dependent effect; Activity [18]: Active; Activity [19]: Non-Toxic; Activity [20]: 19 - 53%; Activity [21]: Active |
| CC(C)c1ccccc1OCCCN1CCC(NS(=O)(=O)c2cccc(F)c2)CC1 | 34 | 1790 nM | 52 nM | – |
| O=S(=O)(NC1CCN(CCCOc2ccccc2-c2ccccc2)CC1)c1cccc(Cl)c1 | 31 | 1630 nM | 52 nM | – |
